Measured values: PubChem BioAssay AID493047 (Johns Hopkins Ion Channel Center, 2011)

target: Potassium voltage-gated channel subfamily KQT member 3 (Rattus norvegicus) (UniProt O88944); assay: KCNQ3 channel potentiation by KCNQ2 openers, dose response, selectivity assay for KCNQ2 activator project, cell-based, thallium flux, CHO-K1 transient KCNQ3, rat (AID 493047); conditions: CHO-K1 transient KCNQ3, FluxOR thallium flux fluorescence; series mostly up to 30 µM; potentiation: at the top concentration
Outline: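 Test system: transiently transfected CHO-K1 cells / Control set: vehicle / Incubation: FluxOR dye loading 90 min, compound exposure 20 min, both RT, dark / Detection: FluxOR thallium-flux fluorescence / Reagent: depolarizing K2SO4 plus Tl2SO4 stimulus, 5x stock 12.5 mM each / Read-out: % change of flux ratio relative to vehicle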

Chain of Potassium voltage-gated channel subfamily KQT member 3 (Rattus norvegicus) (O88944 whole entry, looked up): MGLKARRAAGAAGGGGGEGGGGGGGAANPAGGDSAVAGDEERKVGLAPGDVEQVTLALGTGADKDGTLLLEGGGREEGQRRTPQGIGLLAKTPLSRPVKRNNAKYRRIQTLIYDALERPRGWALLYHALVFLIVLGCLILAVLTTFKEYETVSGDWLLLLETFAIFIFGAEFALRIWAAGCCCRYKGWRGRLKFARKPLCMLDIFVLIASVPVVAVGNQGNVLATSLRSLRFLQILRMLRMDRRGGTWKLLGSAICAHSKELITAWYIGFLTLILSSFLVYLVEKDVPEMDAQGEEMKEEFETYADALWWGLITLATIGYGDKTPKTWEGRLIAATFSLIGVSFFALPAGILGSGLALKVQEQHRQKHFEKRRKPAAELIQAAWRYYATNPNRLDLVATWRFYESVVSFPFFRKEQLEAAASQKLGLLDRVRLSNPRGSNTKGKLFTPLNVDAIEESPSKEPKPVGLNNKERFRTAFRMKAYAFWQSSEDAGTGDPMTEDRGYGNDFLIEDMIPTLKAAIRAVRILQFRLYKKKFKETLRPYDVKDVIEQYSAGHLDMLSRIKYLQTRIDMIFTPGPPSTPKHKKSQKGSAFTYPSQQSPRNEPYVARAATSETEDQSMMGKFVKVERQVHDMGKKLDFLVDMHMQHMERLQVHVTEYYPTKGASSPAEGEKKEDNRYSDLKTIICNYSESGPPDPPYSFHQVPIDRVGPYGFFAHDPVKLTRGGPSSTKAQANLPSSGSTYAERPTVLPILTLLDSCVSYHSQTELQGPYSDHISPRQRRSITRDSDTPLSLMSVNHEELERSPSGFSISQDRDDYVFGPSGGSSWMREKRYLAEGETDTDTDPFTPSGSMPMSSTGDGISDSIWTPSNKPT

potentiation, inactive:
Cc1cc(C)c(NC(=O)C2CC3CCC2C3)c(C)c1 (stereo not given) -9.88
CCCCC(=O)Nc1c(C)cc(C)cc1Cl -1.46
Cc1cccc(C)c1NC(=O)C1CC2CCC1C2 (stereo not given) -13.8
Cc1cc(C)c(NC(=O)CC(C)(C)C)c(Cl)c1 -1.12
Cc1ccc(C)c(NC(=O)C2CC3CCC2C3)c1 (stereo not given) -10
